Experimental data reported in publication PMC2721324 (Bioorganic & medicinal chemistry letters, 2009).
Like-named read-outs stand apart in the source and are kept apart here.

Experiments:
human P2Y6 receptor [1] = biological target: T1, human P2Y6 receptor (Homo sapiens, UniProt Q15077); conditions: read-out: Reference comp. (X = OCH2) EC50, native riboside, NE = no effect at 10 μM; cited from earlier work
human P2Y2 receptor [2] = biological target: T2, human P2Y2 receptor (Homo sapiens, UniProt P41231); conditions: cited from earlier work; for EC50: read-out: Reference comp. (X = OCH2) EC50, native riboside, NE = no effect at 10 μM
human P2Y4 receptor [3] = biological target: T3, human P2Y4 receptor (Homo sapiens, UniProt P51582); conditions: cited from earlier work; for EC50: read-out: Reference comp. (X = OCH2) EC50, native riboside, NE = no effect at 10 μM
human P2Y2 receptor [4] = biological target: T2, human P2Y2 receptor; format: cell-based; conditions: for agonist character (full or partial agonist): relative to UTP
In short: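 PLC activation via Gq in 1321N1 human astrocytoma cells stably expressing recombinant human P2Y2 receptor. The parent cells lack a native nucleotide response. Concentration–effect curves were generated for each test compound, and the maximal response was expressed as a percentage of the UTP effect (UTP = 100%) to classify full or partial agonism.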

human P2Y4 receptor [5] = biological target: T3, human P2Y4 receptor; format: cell-based; conditions: stimulation of PLC, NE = no effect at 10 μM
In short: (§1)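 Recombinant human P2Y4 or P2Y6 receptor, Gq-coupled, was stably expressed in 1321N1 human astrocytoma cells, which lack a native nucleotide response. Phospholipase C activation was measured over concentration–effect curves for each test compound. EC50 is the concentration giving 50% of the maximal effect, reported as mean ± standard error.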

human P2Y6 receptor [6] = biological target: T1, human P2Y6 receptor; format: cell-based
In short: as §1

T1 sequence (Q15077 whole entry): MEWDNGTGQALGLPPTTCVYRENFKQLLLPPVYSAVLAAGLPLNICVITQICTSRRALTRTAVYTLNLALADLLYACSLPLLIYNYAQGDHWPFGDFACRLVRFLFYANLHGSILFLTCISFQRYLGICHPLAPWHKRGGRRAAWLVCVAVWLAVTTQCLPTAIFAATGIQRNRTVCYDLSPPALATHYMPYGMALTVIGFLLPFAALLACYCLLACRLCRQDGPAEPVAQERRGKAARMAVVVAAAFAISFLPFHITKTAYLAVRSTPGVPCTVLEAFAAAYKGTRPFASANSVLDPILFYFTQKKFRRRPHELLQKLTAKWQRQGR
T2 sequence (P41231 whole entry): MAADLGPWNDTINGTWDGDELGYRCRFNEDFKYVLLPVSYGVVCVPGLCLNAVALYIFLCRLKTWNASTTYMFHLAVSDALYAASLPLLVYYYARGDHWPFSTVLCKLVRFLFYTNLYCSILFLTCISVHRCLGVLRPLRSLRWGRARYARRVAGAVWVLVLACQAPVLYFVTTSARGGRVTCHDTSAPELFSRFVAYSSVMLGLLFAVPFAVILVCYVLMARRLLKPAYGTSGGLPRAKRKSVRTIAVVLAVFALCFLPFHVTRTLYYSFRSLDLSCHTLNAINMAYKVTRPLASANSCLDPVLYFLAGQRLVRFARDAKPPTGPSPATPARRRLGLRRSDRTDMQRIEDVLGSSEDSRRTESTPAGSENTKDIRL
T3 sequence (P51582 whole entry): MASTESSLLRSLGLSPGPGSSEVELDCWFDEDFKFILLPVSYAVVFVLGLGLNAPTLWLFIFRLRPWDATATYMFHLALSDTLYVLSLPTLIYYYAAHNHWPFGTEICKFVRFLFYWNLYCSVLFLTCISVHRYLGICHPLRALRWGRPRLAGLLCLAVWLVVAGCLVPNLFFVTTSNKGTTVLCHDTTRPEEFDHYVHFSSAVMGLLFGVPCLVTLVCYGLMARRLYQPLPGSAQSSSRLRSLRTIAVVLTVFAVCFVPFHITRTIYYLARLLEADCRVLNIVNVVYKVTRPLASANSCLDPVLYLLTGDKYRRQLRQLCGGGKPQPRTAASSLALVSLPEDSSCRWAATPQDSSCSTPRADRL

| SMILES | EC50 (human P2Y6 receptor [1]) [µM] | EC50 (human P2Y2 receptor [2]) [µM] | EC50 (human P2Y4 receptor [3]) [µM] | agonist character (full or partial agonist) (human P2Y2 receptor [4]) | further results |
| --- | --- | --- | --- | --- | --- |
| O=c1ccn([C@@H]2O[C@H](COP(=O)(O)OP(=O)(O)OC[C@H]3O[C@@H](n4ccc(=O)[nH]c4=O)[C@H](O)[C@@H]3O)[C@@H](O)[C@H]2O)c(=O)[nH]1 [Up2U] | 1.26 ± 0.17 | > 10 | > 10 |  |  |
| O=c1ccn([C@@H]2O[C@H](CP(=O)(O)OP(=O)(O)O)[C@@H](O)[C@H]2O)c(=O)[nH]1 [Compound 4, uridine 5′-phospho-phosphonate] |  |  |  | partial ag | maximal effect relative to that of UTP (human P2Y2 receptor [4]; effect of UTP = 100%): ≤ 50%; EC50 (human P2Y4 receptor [5]): > 10 µM; agonist character (full or partial agonist) (human P2Y6 receptor [6]): full agonist; potency less than UDP (human P2Y6 receptor [6]): approximately 40 fold |
| O=c1ccn([C@@H]2O[C@H](COP(=O)(O)O)[C@@H](O)[C@H]2O)c(=O)[nH]1 [UMP] | > 10 | > 10 | > 10 |  | Reference comp. (X = OCH2) EC50 (human P2Y2 receptor [2]; native riboside, NE = no effect at 10 μM): no effect |
| Nc1ncnc2c1ncn2[C@@H]1O[C@H](COP(=O)(O)OP(=O)(O)OP(=O)(O)O)[C@@H](O)[C@H]1O [ATP] |  | 0.085 ± 0.012 |  |  | Reference comp. (X = OCH2) activity (human P2Y4 receptor [3]; native riboside): Antagonist[12] |
| O=c1ccn([C@@H]2O[C@H](COP(=O)(O)OP(=O)(O)O)[C@@H](O)[C@H]2O)c(=O)[nH]1 [UDP] | 0.046 ± 0.02 | > 10 | > 10 |  |  |
| O=c1ccn([C@@H]2O[C@H](CCP(=O)(O)O)[C@@H](O)[C@H]2O)c(=O)[nH]1 [Compound 7, uridine 5 ′-methylene-phosphonate] |  |  |  | partial ag | EC50 (human P2Y4 receptor [5]; listed as 5′-methylphosphonate equivalent of UMP): inactive |
| O=c1ccn([C@@H]2O[C@H](COP(=O)(O)OP(=O)(O)C[C@H]3O[C@@H](n4ccc(=O)[nH]c4=O)[C@H](O)[C@@H]3O)[C@@H](O)[C@H]2O)c(=O)[nH]1 [Compound 5, di-(uridine- phosphonate)] |  |  |  |  | EC50 (human P2Y4 receptor [5]): > 10 µM; EC50 (human P2Y6 receptor [6]; stimulation of PLC, mean ± standard error, NE = no effect at 10 μM): > 10 µM |
| O=c1ccn([C@@H]2O[C@H](COP(=O)(O)OP(=O)(O)OP(=O)(O)O)[C@@H](O)[C@H]2O)c(=O)[nH]1 [UTP] | > 10 | 0.049 ± 0.012 | 0.073 ± 0.02 |  |  |
| O=c1ccn([C@@H]2O[C@H](/C=C/P(=O)(O)OP(=O)(O)OP(=O)(O)O)[C@@H](O)[C@H]2O)c(=O)[nH]1 [Compound 3, uridine 5′-(diphospho)-vinylphosphonate] |  |  |  | Full agonist activity | reduction of potency relative to ATP or UTP (human P2Y2 receptor [4]; range over compounds 1, 2 and 3): 16–176 fold |
